Laboratory results from ChEMBL document CHEMBL1132556, “Combined effect of platination and intercalation upon DNA binding of novel cytotoxic Pt-bis(naphthalimide) complexes” (J Med Chem, 1999).

Key:
Mus musculus = species on record: Mus musculus; assay: (§1) Compound was tested for inhibitory activity against transformed Pam 212-ras murine keratinocytes; activity expressed in Mean IC50 values; assay type: functional, organism-based
Outline: (§2)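 Cell survival in drug-treated cultures read by MTT assay. Compound stock solutions (0.5–1.2 mg/mL) were freshly prepared before use. Cells: ovarian carcinoma lines A2780, A2780cisR, CH1 and CH1cisR; normal murine keratinocytes Pam 212; Pam 212-ras, which are murine keratinocytes transformed with the v-H-ras oncogene and resistant to cis-DDP.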

CH1 [1] = assay: Compound was tested for inhibitory activity against CH1cisR human ovarian carcinoma cell line; activity expressed in Mean IC50 values; assay type: functional, cell-based; outline: as §2
[2] = Compound was tested for inhibitory activity against normal Pam 212 murine keratinocytes; activity expressed in Mean IC50 values; assay type: functional, Mus musculus; outline: as §2
CH1 [3] = assay: Compound was tested for inhibitory activity against CH1 human ovarian carcinoma cell line; activity expressed in Mean IC50 values; assay type: functional, cell-based; outline: as §2
[4] = as §1; assay type: functional, Mus musculus; outline: as §2
A2780 [5] = assay: Compound was tested for inhibitory activity against A2780 human ovarian carcinoma cell line; activity expressed in Mean IC50 values; assay type: functional, cell-based; outline: as §2
A2780 [6] = assay: Compound was tested for inhibitory activity against A2780cisR human ovarian carcinoma cell line; activity expressed in Mean IC50 values; assay type: functional, cell-based; outline: as §2

| IC50 (Mus musculus) [µM] | IC50 (CH1 [1]; ch1cisr) [µM] | IC50 (CH1 [3]; Homo sapiens, CH1) [µM] | IC50 [4] [µM] | IC50 (A2780 [5]; Homo sapiens, A2780) [µM] | IC50 (A2780 [6]; Homo sapiens, A2780) [µM] | IC50 (CH1 [1]; Homo sapiens, CH1cisR) [µM] | IC50 (CH1 [3]; ch1) [µM] | IC50 (A2780 [5]; a2780) [µM] | IC50 (A2780 [6]; a2780) [µM] | Compound | IC50 [2] [µM] |
| --- | --- | --- | --- | --- | --- | --- | --- | --- | --- | --- | --- |
| 165 | 0.65 | – | – | – | – | – | – | – | – | CISPLATIN | – |
| – | – | > 10 | 160 | > 10 | > 100 | > 100 | – | – | – | O=C1c2cccc3cccc(c23)C(=O)N1CCNCCNCCN1C(=O)c2cccc3cccc(c23)C1=O | 140 |
| – | 0.6 | – | 89 | – | – | – | 0.35 | 0.28 | 1 | Platinum cyclobutane-1,1-dicarboxylic acid-bis-(naphthalimide) complex | 158 |
